aDG glyco act = increases alpha dystroglycan glycosylation. Pro5-aDG cells, alpha-DG glycosylation AlphaScreen (IIH6); 0% Pro5, 100% B10-LARGE cell signal. activation, % at 10 µM. 360,000 tested, 0.22% active. AID 624168;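 active means activation of at least 8% versus controls, or a plate z-score of at least 8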;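 further: Pro5 are CHO cells carrying HIG-tagged alpha-DG that lacks glycosylation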
B2AR ag = activates human beta-2 adrenergic receptor causing internalization; 340,000 tested, 0.43% active; response, % (test concentration not listed); P07550; AID 504454; Am2.2-beta2AR cells, FAP receptor internalization, flow cytometry;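 active means response above a set limit, near 3 SD of response in nonfluorescent compounds, cut at about 42% in these data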
Target sequence (P07550 whole entry, looked up): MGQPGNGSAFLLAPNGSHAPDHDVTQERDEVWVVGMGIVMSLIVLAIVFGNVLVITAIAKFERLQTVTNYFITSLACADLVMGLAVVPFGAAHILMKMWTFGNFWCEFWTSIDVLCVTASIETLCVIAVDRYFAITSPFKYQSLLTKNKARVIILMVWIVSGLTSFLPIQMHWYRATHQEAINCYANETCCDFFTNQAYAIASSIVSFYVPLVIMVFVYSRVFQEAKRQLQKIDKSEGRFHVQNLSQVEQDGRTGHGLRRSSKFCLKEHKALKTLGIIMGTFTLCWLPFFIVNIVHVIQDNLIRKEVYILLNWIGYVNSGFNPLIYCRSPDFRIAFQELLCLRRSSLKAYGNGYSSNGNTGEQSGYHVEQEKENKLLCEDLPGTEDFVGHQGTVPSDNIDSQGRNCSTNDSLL
UCH37 inh = inhibitors of human deubiquitinating enzyme UCH37; Q9Y5K5; purified proteasome/UCH37, Ub-AMC cleavage fluorescence; inhibition, % (test concentration not listed); 330,000 tested, 0.33% active; AID 588478;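 active means mean inhibition over replicate wells above about 20%, limit read from the data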;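 further: 0% = compound-free wells with enzyme and 100% = wells lacking proteasome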
Target sequence (Q9Y5K5 whole entry, looked up): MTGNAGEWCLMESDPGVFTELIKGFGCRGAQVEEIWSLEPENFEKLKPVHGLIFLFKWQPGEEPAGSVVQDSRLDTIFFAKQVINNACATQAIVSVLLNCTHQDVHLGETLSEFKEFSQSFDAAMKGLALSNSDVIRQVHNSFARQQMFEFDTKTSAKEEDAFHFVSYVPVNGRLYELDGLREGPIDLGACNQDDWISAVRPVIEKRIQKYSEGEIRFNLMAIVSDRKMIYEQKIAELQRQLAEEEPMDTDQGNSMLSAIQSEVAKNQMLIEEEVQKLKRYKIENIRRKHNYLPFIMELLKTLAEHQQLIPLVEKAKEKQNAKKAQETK
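Assay system: Proteasome-bound UCH37. Buffer or medium: pH 7.4 Tris-HCl (50 mM) with ovalbumin, ATP-MgCl2, DTT. Incubation: 30 min preincubation with enzyme, 25 min cleavage at room temperature. Measured by: fluorescence, ex 355 nm, em 460 nm. Read-out basis: percent inhibition. Control set: wells without proteasome as full block, compound-free enzyme plus substrate as uninhibited.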
Cardio protect = myocardial damage modulation in H9c2 cells; H9c2 cardiomyocytes, H2O2 injury protection, ATPLite, 2 h; protection from H2O2 cell death, % at 20 µM; 360,000 tested, 0.63% active;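 active means compounds giving at least 50% protection of heart cells from peroxide-induced death in the single-dose screen, raw or plate-pattern-corrected value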;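 further: 0% = DMSO wells with peroxide and 100% = DMSO wells without peroxide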
PfGluPho inh = PfG6PD (Plasmodium falciparum) enzyme inhibition | PfGluPho enzyme, NADPH resazurin-diaphorase fluorescence | inhibition, % at 20 µM | 350,000 tested, 0.78% active | AID 504690;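 active means inhibition reaching at least a set limit at 20 µM in the primary screen, cut at about 59% in these data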;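 further: 0% = DMSO wells with substrate and 100% = DMSO wells lacking glucose-6-phosphate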
HKDC1 inh = inhibitors of human hexokinase HKDC1. recombinant HKDC1, G6PDH/diaphorase resazurin coupled fluorescence. 340,000 tested, 0.16% active. Q2TB90. inhibition, % at 20 µM;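 active means inhibition above about 35% when tested at 20 µM, limit read from the data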;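 further: plate controls were DMSO wells with enzyme for no effect and DMSO wells lacking enzyme for full effect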
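System: Recombinant HKDC1 hexokinase | Amount: HKDC1 at 5 µg/mL | Reagent: Glucose with 1 mM ATP | Doses: Single 20 µM dose | Incubation: Reaction time 90 min, room temperature, protected from light | Signal: Coupled resazurin fluorescence, excitation 525 nm, emission 613 nm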
PfG6PD confirm = PfG6PD inhibition, single-dose confirmed; shares compounds with PfGluPho inh; recombinant PfGluPho, NADPH-diaphorase-resazurin fluorescence; inhibition, % at 20 µM; 2,400 tested, 34% active;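 active means inhibition of at least 50% at 20 µM in any single replicate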;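 further: 0% = DMSO with substrate and 100% = DMSO lacking glucose-6-phosphate substrate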
Diaph ctr 10uM = counter-screen for P. falciparum G6PD inhibitors: diaphorase inhibitors, oxidizers | 820 tested, 39% active | shares compounds with PfGluPho inh | inhibition, % at 20 µM | diaphorase-coupled resazurin reduction, fluorescence, NADPH 10 uM;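 active means average inhibition reaching 50% or more with the compound at 20 µM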;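 further: resorufin red fluorescence formed as diaphorase reduces resazurin using NADPH; 0% = DMSO with enzyme and 100% = DMSO without enzyme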
Diaph ctr 30uM = inhibits diaphorase or oxidizes, flagging false PfG6PD hits | shares compounds with PfGluPho inh | Diaphorase/resazurin coupled assay, resorufin fluorescence, 30 uM NADPH | inhibition, % at 20 µM | 820 tested, 29% active | AID 504863;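 active means inhibition averaging 50% or more, tested at 20 µM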;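 further: 0% = DMSO with enzyme and 100% = DMSO wells lacking diaphorase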
Starred values were filed as active, the others as inactive; i = inactive; . = not tested or not shown. Hits are enriched below; roughly 2.1% of the tested compounds scored in any of these assays.

SMILES | aDG glyco act | B2AR ag | UCH37 inh | Cardio protect | PfGluPho inh | HKDC1 inh | PfG6PD confirm | others
CN=c1scc(C)n1/N=C/c1ccc(O)c(O)c1O | 0 | 69* | . | -2 | 88* | 17 | 78* | Diaph ctr 10uM=35;Diaph ctr 30uM=39
CC(=O)CSc1ccc(-c2nc3cc(C)c(C)cc3[nH]2)cn1 | 0 | 21 | -18 | -32 | 67* | -4 | 20
Clc1ccc(OCCCNCc2ccccc2)c(Br)c1 | 0 | -13 | 8 | 7 | -4 | -3 | .
CCN(CC)c1ccc(N)cc1S(=O)(=O)Nc1ccc(OC)cc1 | 0 | 0 | 1 | 6 | 13 | -4 | .
COc1ccc(Cl)cc1NC(=O)CN(C)C(=O)Cc1ccc2c(c1)CCC2 | 0 | -8 | 1 | 2 | 84* | 4 | 57* | Diaph ctr 10uM=53*;Diaph ctr 30uM=52*
Cc1cccc(NC(=O)NNS(=O)(=O)c2ccc(F)cc2)c1 | 1 | 11 | -1 | 2 | -5 | -10 | .
CC(=O)Nc1ccc2sn(-c3ccccc3)c(=O)c2c1 | 0 | . | . | -27 | 126* | . | 105* | Diaph ctr 10uM=-12;Diaph ctr 30uM=11
Cc1ccc(NS(=O)(=O)c2ccccc2)c2c1CC(C)(C)O2 | 0 | 4 | 0 | -8 | 92* | 2 | 65* | Diaph ctr 10uM=54*;Diaph ctr 30uM=50*
Cc1nnsc1C(=O)NN=Cc1ccc(OC(F)(F)F)cc1 | . | . | -2 | . | . | . | .
COc1cc(OC)cc(C(=O)NCC(=O)N2CCN(c3ccc(O)cc3)CC2)c1 | 0 | 7 | 2 | -4 | 60* | 2 | 43
O=c1c2cc(F)ccc2sn1-c1ccc(F)cc1 | 1 | -6 | 0 | -5 | 113* | 8 | 106* | Diaph ctr 10uM=-12;Diaph ctr 30uM=-13
Cc1ccc(S(=O)(=O)Nc2ccccc2N2CCOCC2)cc1 | 0 | -1 | 4 | -3 | 62* | -7 | 39
O=C(Nc1ccc(SC(F)F)cc1)C12CCC(CC1)C2 | 1 | 3 | -2 | -4 | 72* | -7 | 18
CC(C)(C)OC(=O)NCc1ccc(NC(=O)c2nc[nH]c2C(=O)NCCNC(=O)c2[nH]cnc2C(=O)Nc2ccc(CNC(=O)OC(C)(C)C)cc2)cc1 | 0 | 18 | 0 | 38 | -32 | -2 | .
C/C(=N\Nc1nc2c(s1)CCCC2)c1ccc(Cl)cc1 | 2 | 6 | . | -12 | 66* | 2 | -15
CC1CCCN(Cc2nc3c(c(=O)n(C)c(=O)n3C)n2CCc2ccccc2)C1 (stereo not drawn) | 0 | 2 | -1 | -2 | -9 | -4 | .
c1csc(-c2nc3nc4ccccc4nc3n2Cc2ccc3c(c2)OCO3)c1 | 0 | 6 | -42 | 12 | 72* | 9 | 35
CC(=NNc1ccc(Cl)c(Cl)c1)c1ccc(-n2ccnc2)cc1 | . | . | 5 | . | . | . | .
CC(C)OCCCNC(=S)Nc1ccc(S(N)(=O)=O)cc1 | 0 | 1 | 2 | 4 | 61* | -2 | 44
O=C(Nc1ccc(Oc2cccnc2)cc1)c1cccc([N+](=O)[O-])c1 | 1 | -5 | 1 | -3 | 61* | 4 | 29
CC(=NNC(=O)c1ccco1)c1cccc(NC(=O)c2ccc(C)s2)c1 | . | . | 3 | . | . | . | .
CON=CCC(=O)Nc1ccc(F)cc1F | . | . | 2 | . | . | . | .
O=C(COc1cccc2ccccc12)Nc1cc(Cl)ccc1C(=O)O | 0 | 2 | . | -2 | 105* | 19 | 69* | Diaph ctr 10uM=60*;Diaph ctr 30uM=59*
C=CCc1cccc(/C=N/NC(=O)c2ccccc2OC)c1O | 1 | -19 | . | 41 | 79* | -8 | 30
Oc1ccc(/C=N/N2CCOCC2)c(O)c1O | 0 | 0 | . | -2 | 87* | 1 | 48
SMILES | aDG glyco act | B2AR ag | UCH37 inh | Cardio protect | PfGluPho inh | HKDC1 inh | PfG6PD confirm | others
CCc1c(C)c(C#N)c2nc3ccccc3n2c1NCCN(C)C | 0 | -8 | -43 | 4 | 0 | -11 | .
COC(=O)c1sc(=S)n(-c2cccc(Cl)c2)c1N | 0 | -1 | 7 | 0 | 72* | -15 | 27
COc1cccc(C(=O)Nc2nnc(S(=O)(=O)N(C)Cc3ccccc3)s2)c1 | -1 | -3 | 2 | -10 | 88* | 10 | 77* | Diaph ctr 10uM=62*;Diaph ctr 30uM=39
Cn1cccc1/C=C1\CC(C(C)(C)C)C/C(=C\c2cccn2C)C1=O (stereo not drawn) | -1 | 7 | 3 | -1 | 31 | 6 | .
CN(C)c1cccc2c1c(NC(=O)c1ccc(F)cc1)nn2C | 0 | 3 | 2 | 0 | 74* | 11 | 57* | Diaph ctr 10uM=24;Diaph ctr 30uM=26
CSCC[C@H](NC(=O)[C@@H]1Cc2ccccc2CN1)C(=O)NCC1CCC(C(=O)O)CC1 (stereo partly drawn) | . | . | 2 | . | . | . | .
ON=Cc1ccccc1Oc1ccc(Cl)cc1 | . | . | 1 | . | . | . | .
S=C(Nc1ccc(Cl)cc1)Nc1cccc2cnccc12 | 2 | -1 | -1 | -12 | 75* | 7 | -8
COc1ccc(-c2nc3ccccc3c(=O)n2NC(=S)N(C)C)cc1 | 0 | 5 | 4 | 8 | 80* | -19 | 44
CCN(C(=O)COC(=O)CSc1ccc([N+](=O)[O-])cc1)C1CCS(=O)(=O)C1 (stereo not drawn) | 0 | 3 | 6 | -5 | 60* | 0 | 1
Cc1ccc(C=NNC(=O)CSc2nc3ccccc3n2Cc2ccccc2)o1 | . | . | 2 | . | . | . | .
C/C(C=NNC(=O)c1cc(C2CC2)[nH]n1)=C\c1ccccc1 | . | . | 6 | . | . | . | .
COC(=O)c1sc2ccccc2c1N | 0 | 3 | -346 | 5 | 36 | -4 | .
Cc1ccc2nc(-c3ccc(SCC(=O)N4CCc5ccccc54)nc3)[nH]c2c1 | 0 | -7 | -9 | -5 | 59 | 0 | 12
Cc1ccc(-c2nc3ccc(Br)cn3c2Cc2ccsc2)cc1 | 0 | . | . | -2 | . | . | .
CCn1c2ccccc2c2cc(/C=N/n3cn[nH]c3=S)ccc21 | 0 | 2 | . | -1 | 63* | 4 | 52* | Diaph ctr 10uM=0;Diaph ctr 30uM=5
CC1N(C)c2cccc3cccc(c23)N1C | 1 | -108 | i | -4 | 69* | 19 | 53* | Diaph ctr 10uM=1;Diaph ctr 30uM=2
Cc1cc(NC(=O)CSc2nnc(Cc3ccccc3)n2C)no1 | 0 | -5 | 4 | 7 | -2 | -3 | .
